In general, MBC refers to the lowest tested concentration that kills the bacteria rather than only halting them. One may read the MIC as the lowest concentration that inhibits growth of the organism. A low value points to a more susceptible organism.

For data set [1], the system named is Mycobacterium tuberculosis. Kind of data set: Antimycobacterial activity against Mycobacterium tuberculosis H37Ra ATCC 25177 by microbroth dilution method. It is filed as functional. An outline of the steps: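 M. tuberculosis H37Ra (ATCC 25177) colonies suspended in Middlebrook 7H9 broth to 1.0 McFarland, diluted tenfold, mixed 1:1 with twofold compound dilutions (DMSO stocks; final 256 to 1 µg/mL). Growth was checked by Kinyoun acid-fast smear. MIC = lowest concentration giving complete inhibition.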
For orientation: In broth dilution the organism is exposed to a series of concentrations in liquid medium.

In another data set the test system is L929. The experiment in a line: Cytotoxicity against mouse L929 cells at 0.1 mM after 24 hrs by MTT assay. The format is cell-based. The conditions noted are these: l929, 24 h, 100 µM. An outline of the steps: (§1)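 L929 mouse fibroblasts seeded at 3 × 10³ cells/well in 100 µl medium; cell-free medium wells as controls. Exposed to compounds at 10^-4 M for 24 h. Viable cells quantified by MTT with absorbance read at 570 nm. Viability given as percent of absorbance of unexposed cells. Each experiment repeated three times.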
In general terms: Formazan colour is commonly taken as a measure of viable cells.

Data set [2] can be described thus: Cytotoxicity against mouse L929 cells at 0.1 mM assessed as cell viability after 24 hrs by MTT assay. The format is cell-based. The conditions noted are these: read-out: Activity. Summed up: as §1

Molecules are shown by their SMILES. In brackets after ≈: the same amount, converted by molar mass. Bounds are passed on as bounds.

With `CC(=O)NS(=O)(=O)c1ccc(N2C(=O)c3ccccc3C2=O)cc1`, in data set [1], the MBC was determined as 256 µg/mL (≈ 743 µM) and the MIC was determined as 256 µg/mL (≈ 743 µM). The Activity result in the data set on L929 was “Non-toxic”.

Turning to `O=C(NS(=O)(=O)c1ccc(N2C(=O)c3ccccc3C2=O)cc1)c1ccccc1`, in data set [1], the minimum bactericidal concentration (MBC) came out at 256 µg/mL (≈ 630 µM) and the MIC was 128 µg/mL (≈ 315 µM). The Activity result in the data set with L929 was “Non-toxic”.

For the molecule `O=C1c2ccccc2C(=O)N1c1ccc(S(=O)(=O)Nc2nccs2)cc1`, in data set [1], the minimum bactericidal concentration (MBC) came to 256 µg/mL (≈ 664 µM) and the MIC amounted to 256 µg/mL (≈ 664 µM). In addition, in the data set with L929, the Activity entry is given as “Non-toxic”.

On to `CC(=O)NS(=O)(=O)c1ccc(N2C(=O)c3c(F)c(F)c(F)c(F)c3C2=O)cc1`, for which, in data set [1], the MBC worked out at 128 µg/mL (≈ 307 µM) and the MIC was 64 µg/mL (≈ 154 µM). For the same molecule, the Activity result in the data set with L929 is “Non-toxic”.

Turning to `O=C(NS(=O)(=O)c1ccc(N2C(=O)c3c(F)c(F)c(F)c(F)c3C2=O)cc1)c1ccccc1`, in data set [1], the MBC is 128 µg/mL (≈ 268 µM) and the minimum inhibitory concentration (MIC) was determined as 64 µg/mL (≈ 134 µM). Moreover, the Activity result with L929 was “Non-toxic”.

With `O=C1c2c(F)c(F)c(F)c(F)c2C(=O)N1c1ccc(S(=O)(=O)Nc2ncccn2)cc1`, in data set [1], the MBC came out at 64 µg/mL (≈ 141 µM) and the MIC was 32 µg/mL (≈ 70.7 µM). Further, the Activity entry in the data set with L929 is reported as “Non-toxic”.

For the molecule `Cc1cc(C)nc(NS(=O)(=O)c2ccc(N3C(=O)c4c(F)c(F)c(F)c(F)c4C3=O)cc2)n1`, in data set [1], the MBC was 128 µg/mL (≈ 266 µM) and it took 32 µg/mL (≈ 66.6 µM) to inhibit growth (MIC). For the same molecule, the Activity entry in the data set on L929 is listed as “Toxic”.

In data set [1], `O=C1c2c(F)c(F)c(F)c(F)c2C(=O)N1c1ccc(S(=O)(=O)Nc2nccs2)cc1` came in with an MBC of 64 µg/mL (≈ 140 µM) and an MIC of 64 µg/mL (≈ 140 µM). Moreover, the Activity entry with L929 is “Non-toxic”.

In data set [1], `Cc1cc(NS(=O)(=O)c2ccc(N3C(=O)c4c(F)c(F)c(F)c(F)c4C3=O)cc2)no1` registered an MBC of 128 µg/mL (≈ 281 µM) and an MIC of 32 µg/mL (≈ 70.3 µM). For the same molecule, the Activity result in the data set on L929 is given as “Toxic”. The viability at 24 h, 100 µM in data set [2] is less than 50%.

In data set [1], `Cc1ccnc(NS(=O)(=O)c2ccc(N3C(=O)c4c(F)c(F)c(F)c(F)c4C3=O)cc2)n1` registered an MBC of 256 µg/mL (≈ 549 µM) and an MIC of 128 µg/mL (≈ 274 µM).

For the molecule `COc1ncnc(NS(=O)(=O)c2ccc(N3C(=O)c4c(F)c(F)c(F)c(F)c4C3=O)cc2)c1OC`, in data set [1], the minimal bactericidal concentration (MBC) is 64 µg/mL (≈ 125 µM) and the MIC stood at 32 µg/mL (≈ 62.5 µM). The Activity result with L929 was “Toxic”. Moreover, the viability at 24 h, 100 µM in data set [2] was less than 50%.

In data set [1], `NNC(=O)c1ccncc1` [ISONIAZID] had an MIC of less than 0.2 µg/mL.

In data set [1], `Nc1ccc(S(=O)(=O)NC(=O)c2ccccc2)cc1` [SULFABENZAMIDE] gave an MBC of 256 µg/mL (≈ 926 µM) and a minimum inhibitory concentration (MIC) of 32 µg/mL (≈ 116 µM).

In data set [1], `CC(=O)NS(=O)(=O)c1ccc(N)cc1` [SULFACETAMIDE] returned an MBC of 256 µg/mL (≈ 1190 µM) and an MIC of 64 µg/mL (≈ 299 µM).

Regarding `Nc1ccc(S(=O)(=O)Nc2ncccn2)cc1` [SULFADIAZINE], in data set [1], the MBC came out at 128 µg/mL (≈ 511 µM) and the MIC came to 8 µg/mL (≈ 32 µM).

Regarding `COc1ncnc(NS(=O)(=O)c2ccc(N)cc2)c1OC` [SULFADOXINE], in data set [1], the MBC was 256 µg/mL (≈ 825 µM) and the minimal inhibitory concentration (MIC) is 32 µg/mL (≈ 103 µM).

For `Cc1ccnc(NS(=O)(=O)c2ccc(N)cc2)n1` [SULFAMERAZINE], in data set [1], the MBC is 256 µg/mL (≈ 969 µM) and the MIC was 32 µg/mL (≈ 121 µM).

For `Cc1cc(C)nc(NS(=O)(=O)c2ccc(N)cc2)n1` [SULFAMETHAZINE], in data set [1], the MBC was 256 µg/mL (≈ 920 µM) and the MIC amounted to 32 µg/mL (≈ 115 µM).

In data set [1], `Cc1cc(NS(=O)(=O)c2ccc(N)cc2)no1` [SULFAMETHOXAZOLE] had an MBC of 256 µg/mL (≈ 1010 µM) and an MIC of 32 µg/mL (≈ 126 µM).

Regarding `Nc1ccc(S(=O)(=O)Nc2nccs2)cc1` [SULFATHIAZOLE], in data set [1], the MBC came out at 16 µg/mL (≈ 62.7 µM) and the MIC is 4 µg/mL (≈ 15.7 µM).

On to `O=C1CCC(N2C(=O)c3ccccc3C2=O)C(=O)N1` (stereo not drawn) [THALIDOMIDE], for which, in data set [1], the minimal bactericidal concentration (MBC) came to 256 µg/mL (≈ 991 µM) and the MIC was 128 µg/mL (≈ 496 µM).

The values above are taken from ChEMBL document CHEMBL2046301, “Synthesis and antimycobacterial activity of some phthalimide derivatives” (Bioorg Med Chem, 2012).
